Results taken from ChEMBL document CHEMBL1773052, “3-Trifluoromethylquinoxaline N,N'-dioxides as anti-trypanosomatid agents. Identification of optimal anti-T. cruzi agents and mechanism of action studies” (J Med Chem, 2011).
Active and inactive are the calls of the source. The rule behind the calls is not given here.

What was measured:
Trypanosoma cruzi [1] = assay: Antitrypanosomal activity against Trypanosoma cruzi CL Brener clone epimastigotes assessed as cell death at 25 uM after 2 days by MTT assay relative to control; type: functional
Summary of the method: (§1)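 Epimastigotes of each strain taken in exponential growth in BHI-tryptose with 5% FBS, 1 mL per well. Compounds added from DMSO and kept 2 days at 28 °C. Cells washed twice and resuspended in PBS-glucose (5.5 mM), then given 0.4 mg/mL MTT for 4 h at 28 °C. Lysis in SDS-isopropanol, OD read. Triplicate wells, six growth controls. PCyt taken against control, corrected for medium-only wells.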

Trypanosoma cruzi [2] = assay: Antitrypanosomal activity against Trypanosoma cruzi Y epimastigotes assessed as cell death at 25 uM after 2 days by MTT assay relative to control; type: functional; summary of the method: as §1
Trypanosoma cruzi [3] = assay: Antitrypanosomal activity against Trypanosoma cruzi Colombiana epimastigotes assessed as cell death at 25 uM after 2 days by MTT assay relative to control; type: functional; summary of the method: as §1
Trypanosoma cruzi [4] = assay: Antitrypanosomal activity against Trypanosoma cruzi Tulahuen 2 epimastigotes assessed as growth inhibition after 5 days; type: functional; conditions: Tulahuen 2, 120 h, read-out: ID50
Summary of the method: (§2)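 Epimastigotes grown axenically at 28 °C in BHI-tryptose + 5% FBS; a 10-day stationary culture was inoculated to 1 × 10⁶ cells/mL. Drug added from DMSO stock, final DMSO ≤0.4%, vehicle control. A600 read daily. PGI on day 5 corrects for day-0 absorbance, relative to control. […] Three independent experiments.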

Trypanosoma cruzi [5] = assay: Inhibition of mitochondrial dehydrogenase activity in Trypanosoma cruzi Y epimastigotes at 20 uM up to 120 mins by MTT assay
Summary of the method: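 Y-strain epimastigotes, 10⁶ per well in 500 μL medium, treated with 20 μM compound at 28 °C, untreated wells as time-matched controls. At each time point cells counted, then MTT (50 μL of 5 mg/mL in PBS) added for 4 h. Stopped with acidic isopropanol, A570 read. Activity given as percent of untreated control.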

Trypanosoma cruzi [6] = assay: Antitrypanosomal activity against Trypanosoma cruzi Tulahuen 2 epimastigotes assessed as growth inhibition at 25 uM after 5 days relative to control; type: functional; conditions: Tulahuen 2, 120 h, read-out: GI; summary of the method: as §2
Trypanosoma cruzi [7] = assay: Antitrypanosomal activity against Trypanosoma cruzi CL Brener clone epimastigotes assessed as cell death after 2 days by MTT assay; type: functional; conditions: 48 h, read-out: ID50 (the source's name)
Summary of the method: (§3)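 Parasites in exponential growth, in BHI-tryptose + 5% FBS for T. cruzi or RPMI + 5% FBS for L. braziliensis, 28 °C, 24-well plates. Compounds in DMSO; miltefosine in ethanol. 2-day exposure, two PBS-glucose (5.5 mM) washes, then MTT 0.4 mg/mL for 4 h at 28 °C. SDS-isopropanol lysis, OD read. Triplicates, six growth controls.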

Trypanosoma cruzi [8] = assay: Antitrypanosomal activity against Trypanosoma cruzi Y epimastigotes assessed as cell death after 2 days by MTT assay; type: functional; conditions: 48 h, read-out: ID50 (the source's name); summary of the method: as §3
Leishmania braziliensis = assay: Antileishmanial activity against Leishmania braziliensis MHOM/BR/00/LTB300 promastigotes assessed as cell death after 2 days by MTT assay; type: functional; conditions: MHOM/BR/00/LTB300, 48 h, read-out: ID50 (the source's name); summary of the method: as §3
Trypanosoma cruzi [9] = assay: Antitrypanosomal activity against Trypanosoma cruzi Colombiana epimastigotes assessed as cell death after 2 days by MTT assay; type: functional; conditions: 48 h, read-out: ID50 (the source's name); summary of the method: as §3
[10] = Selectivity index, ratio of ID50 for mouse J774 cells to ID50 for Trypanosoma cruzi Tulahuen 2 epimastigotes; type: toxicity, cell-based; conditions: J774 cells versus Trypanosoma cruzi Tulahuen 2 epimastigotes, read-out: Selectivity Index
Trypanosoma cruzi [11] = assay: Antitrypanosomal activity against Trypanosoma cruzi CL Brener clone trypomastigotes in parasite infected BALB/c mouse blood assessed as parasite lysis at 250 ug/ml after 24 hrs relative to control; type: functional
Summary of the method: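 Blood from BALB/c mice 7 days post-infection, taken by cardiac puncture into 3.8% sodium citrate (7:3). Compounds dissolved in DMSO, diluted in PBS to 100 or 250 μg/mL. 10 μL mixed with 100 μL infected blood (~10⁶ parasites/mL), in triplicate. Shaken 10 min at RT, held 4 °C for 24 h. Parasites counted by microscopy; gentian violet 250 μg/mL as standard.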

Trypanosoma cruzi [12] = assay: Inhibition of mitochondrial dehydrogenase activity in Trypanosoma cruzi Y epimastigotes assessed as reduction of acetate excretion at 5 uM […] by NMR analysis
Summary of the method: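 Y-strain epimastigotes treated 2 days with 5 μM compound, 5 mL then centrifuged at 1500g for 10 min at 4 °C. Parasite-free supernatant stored at −20 °C. Before NMR, 0.3 mL supernatant mixed with 0.1 mL DMF (10 mM, internal standard) and 0.1 mL D₂O. Excreted metabolites compared with parasite-free medium control, expressed relative to DMF. Three experiments.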

Trypanosoma cruzi [13] = assay: Inhibition of mitochondrial dehydrogenase activity in Trypanosoma cruzi Y epimastigotes assessed as reduction of succinate excretion […] by NMR analysis
Salmonella typhimurium [14] = assay: Mutagenic activity in Salmonella Typhimurium TA98 assessed as number of revertants at 0.2 to 15 ug/plate by Ames test in presence of S9 fraction; type: toxicity, organism-based; conditions: salmonella enterica subsp. enterica serovar typhimurium
Summary of the method: (§4)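 Direct plate incubation with S. typhimurium TA98 on minimal glucose agar. Toxicity to the strain tested first; doses run in triplicate from DMSO solutions, DMSO as negative control. Metabolic activation with 500 μL Aroclor-treated mouse liver S9. Positive controls: 4-nitro-o-phenylenediamine 20.0 μg/plate without S9; 2-aminofluorene 10.0 μg/plate with S9. Revertants counted manually; mutagenic if ≥2-fold the negative control at two consecutive doses.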

Salmonella typhimurium [15] = assay: Mutagenic activity in Salmonella Typhimurium TA98 assessed as number of revertants at 0.2 to 15 ug/plate by Ames test in absence of S9 fraction; type: toxicity, organism-based; conditions: salmonella enterica subsp. enterica serovar typhimurium; summary of the method: as §4
Trypanosoma cruzi [16] = assay: Antitrypanosomal activity against Trypanosoma cruzi CL Brener clone infected in BALB/c mouse assessed as reduction of parasitemia level at 10 mg/kg/day, po by ELISA; type: functional, organism-based
Summary of the method: (§5)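 Male BALB/c or Swiss albino mice, 30 days old, SPF, infected ip with 10³ blood trypomastigotes (CL Brener or Y). Oral dosing in PBS for 10 days. Controls: 10 mice on PBS; treated groups of 8. Tail-vein parasitemia weekly for 60 days, mortality recorded. Anti-T. cruzi antibodies measured by ELISA, run twice, at 30 and 60 or 90 days post-infection.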

Trypanosoma cruzi [17] = assay: Antitrypanosomal activity against Trypanosoma cruzi Y infected in Swiss albino mouse assessed as reduction of parasitemia level at 10 mg/kg/day, po by ELISA; type: functional, organism-based; summary of the method: as §5
Trypanosoma cruzi [18] = assay: Antitrypanosomal activity against Trypanosoma cruzi Y infected in Swiss albino mouse assessed as increase of mouse survival days at 10 mg/kg/day, po relative to control; type: functional
Trypanosoma cruzi [19] = assay: Antitrypanosomal activity against Trypanosoma cruzi CL Brener clone infected in BALB/c mouse assessed as reduction of microbial antibody level at 10 mg/kg/day, po after 90 days by Wilconxon test; type: functional, organism-based; summary of the method: as §5
Salmonella typhimurium [20] = assay: Mutagenic activity in Salmonella Typhimurium TA98 assessed as number of revertants at 0.05 to 4 ug/plate by Ames test in presence of S9 fraction; type: toxicity, organism-based; conditions: salmonella enterica subsp. enterica serovar typhimurium; summary of the method: as §4
Salmonella typhimurium [21] = assay: Mutagenic activity in Salmonella Typhimurium TA98 assessed as number of revertants at 0.05 to 4 ug/plate by Ames test in absence of S9 fraction; type: toxicity, organism-based; conditions: salmonella enterica subsp. enterica serovar typhimurium; summary of the method: as §4
Trypanosoma cruzi [22] = assay: Antitrypanosomal activity against Trypanosoma cruzi CL Brener clone infected in BALB/c mouse assessed as reduction of microbial antibody level at 10 mg/kg/day, po after 30 days by Wilconxon test; type: functional, organism-based; summary of the method: as §5
Trypanosoma cruzi [23] = assay: Antitrypanosomal activity against Trypanosoma cruzi CL Brener clone infected in BALB/c mouse assessed as increase of mouse survival days at 10 mg/kg/day, po relative to control; type: functional
[24] = Cytotoxicity against mouse J774 cells; type: cell-based; conditions: read-out: ID50 (the source's name)

Compound | Activity (Trypanosoma cruzi [1]) [%] | Activity (Trypanosoma cruzi [2]) [%] | Activity (Trypanosoma cruzi [3]) [%] | IC50 (Trypanosoma cruzi [4]) [µM] | inhibition (Trypanosoma cruzi [5]) | inhibition of growth at 25 µM (Trypanosoma cruzi [6]) [%] | IC50 (Trypanosoma cruzi [7]) [µM] | IC50 (Trypanosoma cruzi [8]) [µM] | IC50 (Leishmania braziliensis) [µM] | selectivity ratio [10] | also measured
O=C(c1ccccc1)c1c(C(F)(F)F)[n+]([O-])c2ccccc2[n+]1[O-] | 97 | 100 | 100 | 0.9 | Active | 100 | 3.1 | 4 | 1 |  | 
CC1CS(=O)(=O)CCN1/N=C/c1ccc([N+](=O)[O-])o1 (stereo not drawn) [NIFURTIMOX] |  |  |  | 7.7 | inactive | 100 | 4.9 | 9.7 |  | 41 | IC50 (Trypanosoma cruzi [9]): 3.4 µM
COC(=O)c1c(C)[n+]([O-])c2ccccc2[n+]1[O-] | 59 | 0 | 60 |  |  | 24 |  |  | > 50 |  | 
CN(C)c1ccc(C(=C2C=CC(=[N+](C)C)C=C2)c2ccc(N(C)C)cc2)cc1.[Cl-] [GENTIAN VIOLET] |  |  |  |  |  |  |  |  |  |  | Activity (Trypanosoma cruzi [11]): 100%
Cc1c(Sc2ccccc2)[n+]([O-])c2cc(Cl)c(Cl)cc2[n+]1[O-] | 98 | 100 | 100 | 6.5 | Active | 93 | < 1 | 2.9 | 1.4 |  | inhibition (Trypanosoma cruzi [12]): Active; IC50 (Trypanosoma cruzi [9]): 1.7 µM; inhibition (Trypanosoma cruzi [13]): Active
Cc1c(C(=O)c2ccccc2)[n+]([O-])c2cc(F)c(F)cc2[n+]1[O-] | 92 | 89 | 98 | 4.2 |  | 92 | 16.2 | 18.3 | 20.4 |  | IC50 (Trypanosoma cruzi [9]): 4.5 µM
Cc1c(C(=O)Nc2ccccc2)[n+]([O-])c2ccccc2[n+]1[O-] | 32 | 0 | 24 |  |  | 10 |  |  | > 50 |  | 
CC(=O)c1c(C)[n+]([O-])c2cc(F)c(F)cc2[n+]1[O-] |  |  |  | 0.4 |  | 100 |  |  |  |  | Activity (Salmonella typhimurium [14]): Toxic; Activity (Salmonella typhimurium [15]): Toxic
CC(=O)c1c(C(F)(F)F)[n+]([O-])c2cc(F)c(F)cc2[n+]1[O-] |  |  |  | 0.39 | Active | 100 |  |  |  | 27.2 | Activity (Trypanosoma cruzi [16]): Active; Activity (Trypanosoma cruzi [17]): inactive; survival at 10 mg/kg/day (Trypanosoma cruzi [18]): 62.5%; Activity (Trypanosoma cruzi [19]): Active; Activity (Trypanosoma cruzi [11]): 80%; Activity (Salmonella typhimurium [20]): Toxic; Activity (Salmonella typhimurium [21]): Toxic; Activity (Trypanosoma cruzi [22]): Active; survival at 10 mg/kg/day (Trypanosoma cruzi [23]): 100%; CC50 [24]: 10.6 µM
CCCCCCCCCCCCCCCCOP(=O)([O-])OCC[N+](C)(C)C [MILTEFOSINE] |  |  |  |  |  |  |  |  | 9 |  | 
CC(C)(C)C(=O)c1c(C(F)(F)F)[n+]([O-])c2cc(F)c(F)cc2[n+]1[O-] |  |  |  | 4.9 |  | 100 |  |  |  | < 0.6 | CC50 [24]: 16.2 µM
O=C(c1ccco1)c1c(C(F)(F)F)[n+]([O-])c2ccccc2[n+]1[O-] |  |  |  | 2.4 |  | 100 |  |  |  | 3 | CC50 [24]: 7.13 µM
CCOC(=O)c1c(-c2ccccc2)[n+]([O-])c2cc(Cl)c(Cl)cc2[n+]1[O-] | 94 | 100 | 100 | 11.3 |  | 99 | 16.4 | 7.1 | 3 |  | 
